Results from ChEMBL document CHEMBL4765349, “Design, synthesis and biological evaluation of novel N-sulfonylamidine-based derivatives as c-Met inhibitors via Cu-catalyzed three-component reaction” (Eur J Med Chem, 2020).

Assays:
A549 [1] = assay: Induction of apoptosis in human A549 cells assessed as early apoptosis measured after 12 hrs by Annexin V-FITC/ Propidium iodide stain based flow cytometry assay; assay type: functional, cell-based; conditions: dose 0.25-1 µM
Procedure, shortened: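 Cells double-stained with FITC-annexin V and propidium iodide, then flow cytometry gave the percentages of early and late apoptotic cells.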

[2] = Toxicity in Balb/c mouse assessed as survival rate at 200 mg/kg, ip measured after 15 days; assay type: organism-based; conditions: in vivo, time 15 day
Procedure, shortened: (§1)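 Acute toxicity: 8-week-old male BALB/c mice, randomized in groups of n = 10, given a single intraperitoneal injection on day zero (vehicle only, 100, 200, 300 or 400 mg/kg). A further untreated group served as normal control. Survival on day 15 was reported as a percentage.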

[3] = Toxicity in Balb/c mouse assessed as survival rate at 300 mg/kg, ip measured after 15 days; assay type: organism-based; conditions: in vivo, time 15 day; procedure, shortened: as §1
[4] = Toxicity in Balb/c mouse assessed as survival rate at 400 mg/kg, ip measured after 15 days; assay type: organism-based; conditions: in vivo, time 15 day; procedure, shortened: as §1
[5] = Toxicity in Balb/c mouse assessed as no abnormality at 100 to 200 mg/kg, ip measured after 15 days; assay type: organism-based; conditions: in vivo, 360 h, dose 100-200 mg/kg, time 15 day
Procedure, shortened: (§2)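 Acute toxicity in 8-week-old male BALB/c mice, randomized into groups of n = 10. Single intraperitoneal dose on day 0 of vehicle or 100, 200, 300 or 400 mg/kg, plus an untreated control group. Mice watched for 15 days for deaths, abnormalities, anaphylactic or allergic reactions and body weight loss.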

[6] = Toxicity in Balb/c mouse assessed as anaphylactic response at 100 to 200 mg/kg, ip measured after 15 days; assay type: organism-based; conditions: in vivo, 360 h, dose 100-200 mg/kg, time 15 day; procedure, shortened: as §2
[7] = Selectivity index, ratio of IC50 for human HUVEC cells assessed as inhibition of cell proliferation to IC50 of HT-29 cells assessed as inhibition of cell proliferation; assay type: toxicity; conditions: HUVEC cells versus HT-29 cells, read-out: Selectivity Index
[8] = Selectivity index, ratio of IC50 for human FHC cells assessed as inhibition of cell proliferation to IC50 of HT-29 cells assessed as inhibition of cell proliferation; assay type: toxicity; conditions: FHC cells versus HT-29 cells, read-out: Selectivity Index
[9] = AUC (0 to infinity) in Balb/c mouse at 2 mg/kg, iv measured after 24 hrs by LC/MS/MS analysis; assay type: ADME, organism-based; design: route intravenous, time 24 hrs, dose 2 mg/kg; conditions: in vivo
Procedure, shortened: (§3)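 BALB/c mice dosed once orally at 8 mg/kg or intravenously at 2 mg/kg. Plasma concentration followed over time, and Cmax, Tmax, AUC0-∞, elimination half-life, clearance and oral bioavailability were derived from it.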

[10] = Half life in Balb/c mouse at 8 mg/kg, po measured after 24 hrs by LC/MS/MS analysis; assay type: ADME, organism-based; conditions: in vivo; procedure, shortened: as §3
[11] = AUC (0 to infinity) in Balb/c mouse at 8 mg/kg, po measured after 24 hrs by LC/MS/MS analysis; assay type: ADME, organism-based; design: route oral, time 24 hrs, dose 8 mg/kg; conditions: in vivo; procedure, shortened: as §3
[12] = Clearance in Balb/c mouse at 8 mg/kg, po measured after 24 hrs by LC/MS/MS analysis; assay type: ADME, organism-based; conditions: in vivo
Procedure, shortened: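 Clearance from the plasma profile of BALB/c mice after a single oral dose of 8 mg/kg.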

[13] = Oral bioavailability in Balb/c mouse at 8 mg/kg measured after 24 hrs by LC/MS/MS analysis; assay type: ADME, organism-based; conditions: in vivo; procedure, shortened: as §3
[14] = molecular target: Platelet-derived growth factor receptor alpha (Homo sapiens, UniProt P16234); assay: Inhibition of PDGFR alpha (unknown origin) using poly (Glu, Tyr)4:1 as substrate in presence of ATP measured after 30 mins by HTRF assay
Chain of Platelet-derived growth factor receptor alpha (P16234 whole entry): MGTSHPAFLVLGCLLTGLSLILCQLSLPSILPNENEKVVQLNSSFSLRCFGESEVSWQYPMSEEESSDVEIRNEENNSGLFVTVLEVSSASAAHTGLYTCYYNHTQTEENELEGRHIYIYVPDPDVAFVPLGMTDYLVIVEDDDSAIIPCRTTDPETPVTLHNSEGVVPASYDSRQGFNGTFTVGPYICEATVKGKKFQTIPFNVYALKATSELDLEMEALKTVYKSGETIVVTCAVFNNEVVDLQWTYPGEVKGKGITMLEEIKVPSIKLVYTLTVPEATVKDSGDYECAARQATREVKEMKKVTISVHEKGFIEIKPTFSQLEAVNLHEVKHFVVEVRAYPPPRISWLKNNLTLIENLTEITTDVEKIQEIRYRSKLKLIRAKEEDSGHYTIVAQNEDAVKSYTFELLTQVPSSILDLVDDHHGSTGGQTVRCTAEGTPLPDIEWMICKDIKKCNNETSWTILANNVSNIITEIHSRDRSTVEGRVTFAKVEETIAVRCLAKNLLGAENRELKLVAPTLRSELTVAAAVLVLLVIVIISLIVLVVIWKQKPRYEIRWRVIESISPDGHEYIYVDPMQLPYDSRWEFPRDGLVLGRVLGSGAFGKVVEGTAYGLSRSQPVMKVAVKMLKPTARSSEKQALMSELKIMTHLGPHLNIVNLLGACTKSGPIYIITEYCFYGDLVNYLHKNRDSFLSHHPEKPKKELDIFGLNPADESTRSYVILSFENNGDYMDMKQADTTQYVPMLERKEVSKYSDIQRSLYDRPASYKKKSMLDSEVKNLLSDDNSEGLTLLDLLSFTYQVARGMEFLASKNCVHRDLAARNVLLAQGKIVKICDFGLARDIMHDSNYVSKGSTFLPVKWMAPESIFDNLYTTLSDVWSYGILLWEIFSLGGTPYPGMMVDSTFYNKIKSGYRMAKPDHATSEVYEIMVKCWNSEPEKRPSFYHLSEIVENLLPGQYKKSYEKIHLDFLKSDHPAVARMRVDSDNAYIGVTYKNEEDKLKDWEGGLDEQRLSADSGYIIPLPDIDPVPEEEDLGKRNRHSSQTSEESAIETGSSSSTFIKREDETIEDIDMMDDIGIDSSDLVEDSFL
Procedure, shortened: (§4)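 Kinase inhibition measured by homogeneous time-resolved fluorescence (HTRF) across a panel of Ron, ALK and other tyrosine kinases, with IC50 as the read-out.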

[15] = molecular target: Macrophage-stimulating protein receptor (Homo sapiens, UniProt Q04912); assay: Inhibition of Ron (unknown origin) using poly (Glu, Tyr)4:1 as substrate in presence of ATP measured after 30 mins by HTRF assay; procedure, shortened: as §4
Chain of Macrophage-stimulating protein receptor (Q04912 25-304 limits assumed): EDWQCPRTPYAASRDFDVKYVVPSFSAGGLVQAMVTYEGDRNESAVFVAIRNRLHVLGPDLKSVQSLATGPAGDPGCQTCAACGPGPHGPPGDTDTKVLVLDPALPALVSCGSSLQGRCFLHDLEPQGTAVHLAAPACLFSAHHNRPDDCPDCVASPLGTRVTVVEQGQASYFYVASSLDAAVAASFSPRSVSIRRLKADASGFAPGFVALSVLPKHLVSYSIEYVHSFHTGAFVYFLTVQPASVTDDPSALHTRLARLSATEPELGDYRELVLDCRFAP
Chain of Macrophage-stimulating protein receptor (Q04912 310-1400 limits assumed): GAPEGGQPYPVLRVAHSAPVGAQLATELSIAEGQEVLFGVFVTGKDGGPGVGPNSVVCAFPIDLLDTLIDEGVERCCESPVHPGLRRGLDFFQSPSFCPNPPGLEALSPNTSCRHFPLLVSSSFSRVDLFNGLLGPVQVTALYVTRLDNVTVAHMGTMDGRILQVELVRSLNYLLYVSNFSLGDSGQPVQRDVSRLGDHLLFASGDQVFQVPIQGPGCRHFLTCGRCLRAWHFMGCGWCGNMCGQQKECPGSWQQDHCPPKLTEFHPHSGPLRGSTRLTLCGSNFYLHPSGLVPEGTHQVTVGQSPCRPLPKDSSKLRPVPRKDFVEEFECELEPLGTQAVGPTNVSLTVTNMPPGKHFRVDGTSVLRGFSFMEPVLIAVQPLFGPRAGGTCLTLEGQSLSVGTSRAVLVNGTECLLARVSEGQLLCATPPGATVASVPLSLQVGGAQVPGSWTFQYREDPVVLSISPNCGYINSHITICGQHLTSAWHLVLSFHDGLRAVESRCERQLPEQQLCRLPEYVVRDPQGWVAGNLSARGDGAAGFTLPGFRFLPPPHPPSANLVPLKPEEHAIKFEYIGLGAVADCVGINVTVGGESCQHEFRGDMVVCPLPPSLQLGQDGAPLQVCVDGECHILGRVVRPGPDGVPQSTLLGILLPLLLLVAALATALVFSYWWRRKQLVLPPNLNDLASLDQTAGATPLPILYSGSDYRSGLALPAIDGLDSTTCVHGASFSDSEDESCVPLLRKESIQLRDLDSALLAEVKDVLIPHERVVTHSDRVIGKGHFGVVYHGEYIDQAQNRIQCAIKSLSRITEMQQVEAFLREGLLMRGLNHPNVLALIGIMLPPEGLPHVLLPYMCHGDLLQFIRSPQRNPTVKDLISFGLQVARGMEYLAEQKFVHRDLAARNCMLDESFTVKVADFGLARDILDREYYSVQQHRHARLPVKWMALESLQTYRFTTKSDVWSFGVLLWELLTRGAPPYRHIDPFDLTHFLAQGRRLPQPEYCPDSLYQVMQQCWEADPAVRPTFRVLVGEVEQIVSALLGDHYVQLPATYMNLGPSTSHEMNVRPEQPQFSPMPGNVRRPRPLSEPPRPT

[16] = molecular target: Epidermal growth factor receptor (Homo sapiens, UniProt P00533); assay: Inhibition of EGFR (unknown origin) using poly (Glu, Tyr)4:1 as substrate in presence of ATP measured after 30 mins by HTRF assay; procedure, shortened: as §4
[17] = molecular target: T1, Receptor-type tyrosine-protein kinase FLT3 (Homo sapiens, UniProt P36888); assay: Inhibition of FLT-3 (unknown origin) using poly (Glu, Tyr)4:1 as substrate in presence of ATP measured after 30 mins by HTRF assay
T1 sequence (P36888 whole entry): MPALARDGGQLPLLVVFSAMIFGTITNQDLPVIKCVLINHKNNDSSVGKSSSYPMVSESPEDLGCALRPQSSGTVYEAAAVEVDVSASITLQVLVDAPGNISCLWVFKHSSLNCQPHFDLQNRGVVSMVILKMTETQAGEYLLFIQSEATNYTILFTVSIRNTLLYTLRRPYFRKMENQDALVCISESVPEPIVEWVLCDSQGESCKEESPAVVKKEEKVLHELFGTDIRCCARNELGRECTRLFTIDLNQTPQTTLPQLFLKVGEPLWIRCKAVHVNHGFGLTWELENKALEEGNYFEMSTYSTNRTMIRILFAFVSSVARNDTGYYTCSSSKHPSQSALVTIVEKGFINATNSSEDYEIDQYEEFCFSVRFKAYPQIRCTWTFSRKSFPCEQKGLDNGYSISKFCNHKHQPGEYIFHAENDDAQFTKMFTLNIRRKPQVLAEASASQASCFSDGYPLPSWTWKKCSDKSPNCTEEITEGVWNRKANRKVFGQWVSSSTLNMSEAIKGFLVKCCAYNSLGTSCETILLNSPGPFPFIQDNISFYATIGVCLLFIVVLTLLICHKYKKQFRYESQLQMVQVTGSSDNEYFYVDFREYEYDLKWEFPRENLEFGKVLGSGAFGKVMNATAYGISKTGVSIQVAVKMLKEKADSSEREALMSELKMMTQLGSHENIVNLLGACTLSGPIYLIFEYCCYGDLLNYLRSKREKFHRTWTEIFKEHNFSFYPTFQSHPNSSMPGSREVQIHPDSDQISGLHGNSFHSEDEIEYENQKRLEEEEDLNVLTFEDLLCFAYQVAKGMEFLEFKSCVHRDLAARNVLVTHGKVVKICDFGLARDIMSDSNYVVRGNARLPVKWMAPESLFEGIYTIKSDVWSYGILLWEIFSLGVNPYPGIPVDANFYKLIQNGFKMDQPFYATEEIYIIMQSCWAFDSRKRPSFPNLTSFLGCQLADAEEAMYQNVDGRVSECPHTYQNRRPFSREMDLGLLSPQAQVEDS

[18] = molecular target: ALK tyrosine kinase receptor (Homo sapiens, UniProt Q9UM73); assay: Inhibition of ALK (unknown origin) using poly (Glu, Tyr)4:1 as substrate in presence of ATP measured after 30 mins by HTRF assay; procedure, shortened: as §4
Chain of ALK tyrosine kinase receptor (Q9UM73 whole entry): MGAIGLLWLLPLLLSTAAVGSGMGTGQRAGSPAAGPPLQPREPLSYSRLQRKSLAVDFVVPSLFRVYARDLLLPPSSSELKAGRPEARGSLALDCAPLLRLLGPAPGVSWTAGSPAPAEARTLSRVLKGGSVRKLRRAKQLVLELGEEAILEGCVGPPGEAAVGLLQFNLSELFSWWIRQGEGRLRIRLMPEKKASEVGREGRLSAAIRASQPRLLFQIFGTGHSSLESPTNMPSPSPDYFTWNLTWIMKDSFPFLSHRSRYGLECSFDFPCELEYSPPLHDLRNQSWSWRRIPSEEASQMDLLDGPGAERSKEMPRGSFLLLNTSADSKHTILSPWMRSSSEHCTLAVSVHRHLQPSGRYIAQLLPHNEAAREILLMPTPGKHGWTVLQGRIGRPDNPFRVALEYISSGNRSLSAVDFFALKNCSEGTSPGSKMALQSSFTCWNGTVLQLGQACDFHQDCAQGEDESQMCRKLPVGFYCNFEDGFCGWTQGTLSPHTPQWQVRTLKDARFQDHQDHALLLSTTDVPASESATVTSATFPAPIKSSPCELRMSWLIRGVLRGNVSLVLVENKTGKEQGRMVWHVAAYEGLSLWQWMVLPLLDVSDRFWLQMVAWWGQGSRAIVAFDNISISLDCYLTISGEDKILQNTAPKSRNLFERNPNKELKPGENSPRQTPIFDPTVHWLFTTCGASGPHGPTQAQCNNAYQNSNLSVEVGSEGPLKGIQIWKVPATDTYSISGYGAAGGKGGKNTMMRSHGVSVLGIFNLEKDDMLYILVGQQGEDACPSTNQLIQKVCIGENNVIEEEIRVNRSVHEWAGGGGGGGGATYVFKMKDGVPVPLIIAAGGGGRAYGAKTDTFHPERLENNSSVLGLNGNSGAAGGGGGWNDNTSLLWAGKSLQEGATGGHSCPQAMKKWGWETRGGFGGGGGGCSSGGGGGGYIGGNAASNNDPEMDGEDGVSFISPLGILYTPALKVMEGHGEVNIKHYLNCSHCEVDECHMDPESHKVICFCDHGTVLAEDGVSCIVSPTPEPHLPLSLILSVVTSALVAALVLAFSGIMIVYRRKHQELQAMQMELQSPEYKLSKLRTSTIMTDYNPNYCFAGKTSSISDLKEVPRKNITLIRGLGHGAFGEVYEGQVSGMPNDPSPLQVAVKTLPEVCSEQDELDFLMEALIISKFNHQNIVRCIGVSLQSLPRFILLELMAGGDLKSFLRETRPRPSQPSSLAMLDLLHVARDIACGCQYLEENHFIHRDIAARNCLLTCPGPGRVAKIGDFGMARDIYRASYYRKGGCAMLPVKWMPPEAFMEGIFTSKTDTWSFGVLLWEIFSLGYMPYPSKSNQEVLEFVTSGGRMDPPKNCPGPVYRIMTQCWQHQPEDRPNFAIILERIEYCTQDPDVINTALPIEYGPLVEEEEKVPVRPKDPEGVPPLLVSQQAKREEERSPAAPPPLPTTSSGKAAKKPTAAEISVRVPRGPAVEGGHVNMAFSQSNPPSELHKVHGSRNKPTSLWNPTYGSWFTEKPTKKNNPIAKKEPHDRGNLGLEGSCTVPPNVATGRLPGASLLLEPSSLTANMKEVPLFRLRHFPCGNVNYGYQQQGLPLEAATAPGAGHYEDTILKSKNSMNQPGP

A549 [19] = assay: cells; conditions: Homo sapiens, A549, 72 h
HT-29 = assay: cells; conditions: Homo sapiens, HT-29, 72 h

COCC/C(=N\S(=O)(=O)Cc1ccc(Cl)cc1)Nc1ccc(Oc2ccnc3cc(OCCCN4CCOCC4)c(OC)cc23)c(F)c1
Activity (A549 [1]): Dose-dependent effect | survival at 360 h [2]: 100% | survival at 360 h [3]: 70% | survival at 360 h [4]: 50% | Activity [5]: Non-Toxic | Activity [6]: Non-Toxic | selectivity ratio [7]: 4.2 | selectivity ratio [8]: 19.1 | AUC [9]: 2.3 µg/h/mL | half-life [10]: 3.5 h | AUC [11]: 6.8 µg/h/mL | CL/F [12]: 1.18 L/h/kg | bioavailability [13]: 74% | IC50 [14]: 0.384 µM | IC50 [15]: 0.412 µM | IC50 [16]: > 10 µM | IC50 [17]: 0.00728 µM | IC50 [18]: > 10 µM | IC50 (A549 [19]): 0.28 µM | IC50 (HT-29): 0.32 µM
